The list is not random: actives were taken first. Their share in the collection is about 3.8%.
KCNK9 block: human KCNK9 channel inhibition; HEK293 KCNK9, FluxOR thallium flux fluorescence; stronger effect = lower value; 310,000 compounds, 1.2% hits; B-score at 10 µM; AID 488922;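 active means ratio B-score over 3 SD below the library mean, with starting fluorescence within 5 SD of its mean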;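 further: negative B-score means less thallium flux so channel inhibition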
Kir21 block: blocks the mouse Kir2.1 inward-rectifier potassium channel. AID 1672. HEK293-Kir2.1, FluxOR thallium flux fluorescence; stronger effect = lower value. B-score at 10 µM. 310,000 compounds, 0.85% hits. P35561;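 active means fluorescence ratio B-score at or below minus 3 SD of library scores, with starting-brightness B-score within 2 SD, cut at about -4.2 in these data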;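 further: channel flux triggered by added potassium and thallium sulfate stimulus; B-score of peak minus minimum fluorescence over baseline after thallium stimulus; more negative B-score means stronger Kir2.1 block with less thallium influx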
KCNQ1 pot: potentiates or activates the human KCNQ1 potassium channel. P51787. CHO-K1 KCNQ1, thallium flux FluxOR fluorescence; stronger effect = higher value. B-score at 10 µM. 310,000 compounds, 0.35% hits. AID 2648;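 active means fluorescence ratio B-score, a plate-corrected score, at least three library SD, with initial intensity B-score within 5 SD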
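Schedule – 37 °C overnight plating, 90-min dark dye load, 20-min compound pretreatment · System – stable KCNQ1 CHO-K1 line · Probe or stimulus – thallium- and potassium-containing depolarizing buffer · Measured by – kinetic FluxOR fluorescence, 10 s baseline plus 110 s post-stimulus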
KCNK3 block: human KCNK3 channel inhibition, primary screen; B-score at 10 µM; CHO-KCNK3 thallium flux, FluxOR fluorescence; stronger effect = lower value; 340,000 compounds, 0.84% hits; AID 602410;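 active means B-score under library mean minus 4 SD, starting fluorescence ratio at most library mean plus 5 SD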;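 further: more negative B-score means stronger inhibition of thallium flux through KCNK3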
KCNQ1 inh: inhibitors of human KCNQ1 potassium channel; AID 2642; P51787; B-score at 10 µM; CHO-K1 KCNQ1, FluxOR thallium flux fluorescence; stronger effect = higher value; 310,000 compounds, 1.3% hits;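 active means compounds whose thallium flux B-score, printed positive for inhibition, exceeds three library SD while starting fluorescence stays within three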;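 further: channel opened by potassium depolarization with thallium stimulus after 20 min compound exposure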
hERG rescue: compounds protecting human hERG from proarrhythmic drug block; activation (rescue from dofetilide block), less the hit threshold, % at 10 µM; 310,000 compounds, 0.51% hits; AID 1511; CHO-hERG, FluxOR thallium flux, dofetilide IC70 present; Q12809;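 active means activation above the mean of controls blocked by dofetilide plus 5 SD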;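 further: thallium influx through hERG after potassium depolarization seen as dye fluorescence rise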
KCNQ1 block val: reconfirmed blocker of the human KCNQ1 potassium channel. shares compounds with KCNQ1 inh. KCNQ1 cell line, FluxOR thallium flux fluorescence. inhibition, % at 10 µM. 1,600 compounds, 93% hits. AID 588353;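 active means primary screen active, with duplicate mean exceeding buffer control mean plus 3 SD of buffer wells, cut at about 28% in these data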;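 further: 0% = buffer control ratio and 100% = XE991 inhibitor control ratio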
CHO KCNQ1 ctr: counter-screen for KCNQ1 inhibitors: effect in parental CHO cells | AID 588366 | fluorescence ratio (Tl flux) at 10 µM | 1,600 compounds, 21% hits | parental CHO-K1, FluxOR thallium flux fluorescence ratio; stronger effect = lower value; zero means no signal rise above baseline | shares compounds with KCNQ1 inh;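 active means mean of duplicate thallium-flux fluorescence ratios in parental host cells more than 5 SD below the buffer control mean, cut at about 0.38 in these data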;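 further: ratio is peak minus minimum fluorescence divided by baseline fluorescence; actives read low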
KCNQ1 ephys val: confirmation of human KCNQ1 potassium channel inhibitors by electrophysiology; AID 624120; shares compounds with KCNQ1 inh; KCNQ1-CHO cells, automated patch clamp current; 490 compounds, 20% hits; calls only at 10 µM;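 active means KCNQ1 current drop exceeding 3 SD of negative control wells, seen in both duplicate runs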;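 further: steady state current during a 2 s step from -80 to +40 mV; negative values mean current inhibition and positive values mean potentiation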
KCNQ2 spec: selectivity of KCNQ1 inhibitors: inhibition of rat KCNQ2 channel; shares compounds with KCNQ1 inh; KCNQ2 cells, FluxOR thallium flux fluorescence; inhibition, % at 10 µM; 1,600 compounds, 71% hits;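 active means mean percent inhibition of the KCNQ2 thallium signal more than 5 SD above the buffer-only control wells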;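 further: KCNQ2 expressed in CHO cells; 0% = buffer control wells and 100% = XE-991 inhibitor control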
KCNQ1-KCNE1 inh: selectivity of KCNQ1 inhibitors: inhibition of human KCNQ1/KCNE1 channel; KCNQ1/KCNE1 cells, FluxOR thallium flux fluorescence; 1,600 compounds, 77% hits; shares compounds with KCNQ1 inh; inhibition, % at 10 µM;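 active means mean percent inhibition of duplicate wells above the buffer-only control mean plus 3 SD of those controls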;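 further: 0% = buffer only wells and 100% = XE-991 inhibitor control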
KCNK9 inh conf: confirmation of human KCNK9 potassium channel inhibitors | 4,900 compounds, 43% hits | AID 492992 | HEK293 KCNK9 cells, FluxOR thallium flux fluorescence | shares compounds with KCNK9 block | inhibition, % at 10 µM;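 active means thallium signal inhibited by more than 5 SD of the compound-free buffer control wells, on both duplicate plates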;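 further: 0% = assay buffer control wells without compound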
Kir2-1 spec: tests whether KCNK9 modulators also affect mouse Kir2.1; inhibition, % at 10 µM; 4,900 compounds, 4% hits; shares compounds with KCNK9 block; Kir2.1 cells, FluxOR thallium flux fluorescence;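 active means thallium signal drop more than 5 SD beyond the mean of the no-compound control wells, seen in both duplicate plates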;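 further: signal is fluorescence rise after thallium addition divided by baseline fluorescence; plate controls were assay buffer only for no effect and full block by chlorpromazine control for full effect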
KCNK9 uninduced: non-induced cell nonspecific activity of KCNK9 modulators; shares compounds with KCNK9 block; non-induced KCNK9-HEK293, FluxOR thallium flux; inhibition, % at 10 µM; 4,900 compounds, 40% hits; AID 492997;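 active means thallium signal drop beyond 5 SD of the untreated control mean, on both duplicate plates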;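 further: plate controls were buffer only IC0 wells for no effect and SID17386958 at its maximal inhibitory level for full effect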
KCNK3 confirm: human KCNK3 channel inhibition, confirmation assay | shares compounds with KCNK3 block | CHO-KCNK3 thallium flux, FluxOR fluorescence; 0% buffer, 100% carvedilol maximal block | ratio percent of control, % at 10 µM | 2,400 compounds, 99% hits | AID 651638;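 active means ratio percent of control, averaged over triplicates, above buffer control mean plus 5 SD, cut at about 64% in these data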;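 further: ratio is the fluorescence rise from min to max over baseline after thallium stimulus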
KCNK3 uninduced: KCNK3 inhibitor counter-screen hit in non-induced cells; non-induced KCNK3 parental cells, FluxOR thallium flux; stronger effect = lower value; 2,400 compounds, 40% hits; shares compounds with KCNK3 block; thallium flux ratio (lower = more inhibition) at 10 µM;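 active means thallium flux ratio, averaged over three wells, more than 5 SD below the buffer control mean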;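 further: host cells are CHO cells without KCNK3 induction; ratio is peak minus trough fluorescence over baseline then normalized to buffer controls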
* hit, by the source's call; i = inactive; / = no result given; + = active, no number.

SMILES	KCNK9 block	Kir21 block	KCNQ1 pot	KCNK3 block	KCNQ1 inh	hERG rescue	KCNQ1 block val	CHO KCNQ1 ctr	KCNQ2 spec	KCNQ1-KCNE1 inh	KCNK3 confirm	KCNK3 uninduced	others
O=C(NCc1cccc(Cl)c1)c1cc(COc2ccc3ncccc3c2)on1	i	-0.11	i	-13*	13*	-12	93*	0.33*	100%*	+	126*	i
CN(CC(=O)Nc1cccc(F)c1)C(=O)CN1C(=O)C2CC=CCC2C1=O (configuration not stated)	i	-0.03	i	i	i	-6	/	/	/	/	/	/
CC(C)=CCc1c(O)cc(O)c2c1OC(c1ccc(O)cc1)CC2=O (configuration not stated)	-12*	-6.4*	i	-15*	9*	-10	130*	0.35*	108%*	+	139*	0.11*	KCNK9 inh conf=48%*;Kir2-1 spec=i;KCNK9 uninduced=i
CN(CC(=O)Nc1ccccc1-c1ccccc1)Cc1ccccc1Cl	-16*	0.47	i	-9.6*	8*	-6	76*	0.38	98%*	122%*	120*	0.13*	KCNK9 inh conf=63%*;Kir2-1 spec=55%*;KCNK9 uninduced=46%*
CC(C)CNC(=S)N1CCN(c2nc(-c3ccc(Cl)cc3)cs2)CC1	i	-0.06	i	-9.8*	11*	-7	159*	0.41	128%*	142%*	140*	0.12*	KCNQ1 ephys val=i
CC(=O)c1c(C)[nH]c(C(=O)Nc2ccc(C)c(S(=O)(=O)Nc3ccc(C)cc3C)c2)c1C	-7.8*	-0.33	i	-13*	12*	-15	142*	0.44	142%*	+	137*	i	KCNQ1 ephys val=i
COC(=O)C(c1ccccc1)N(Cc1cccc(CN(C(C(=O)OC)c2ccccc2)S(C)(=O)=O)c1)S(C)(=O)=O (configuration not stated)	i	0.11	i	i	i	-4	/	/	/	/	/	/
c1csc(CNc2nc(-c3cccs3)nc3ccccc23)c1	i	-2.1	i	-11*	6*	-14	112*	0.38	123%*	168%*	108*	i	KCNQ1 ephys val=i
CCCN(CC(=O)Nc1cc(Cl)cc(Cl)c1)CC(=O)Nc1ccc(F)c(F)c1F	-13*	2.5	i	i	6*	-10	132*	0.33*	119%*	159%*	/	/	KCNK9 inh conf=55%*;Kir2-1 spec=i;KCNK9 uninduced=46%*
CCOCCCNC(=S)N1CCCN(c2nc3cc(C)c(C)cc3cc2C#N)CC1	i	-0.15	i	i	i	-21	/	/	/	/	/	/	KCNK9 inh conf=i;Kir2-1 spec=i;KCNK9 uninduced=i
Cc1ccc(S(=O)(=O)N2CCCCC2)c2nsnc12	i	-1.9	i	i	i	-8	/	/	/	/	/	/
Cc1ccc(N/C(N)=N/c2nc(C)cc(N3CCCCC3)n2)c(C)c1	i	-2.9	i	-12*	10*	-23	91*	0.41	90%*	51%*	116*	i	KCNQ1 ephys val=+
CN(CC(=O)Nc1cccc(S(=O)(=O)N2CCOCC2)c1)CC(=O)Nc1ccc(Cl)c(C(F)(F)F)c1	i	-0.39	i	-11*	8*	-27	118*	0.43	93%*	54%*	120*	0.14*	KCNQ1 ephys val=i
Cc1noc(NS(=O)(=O)c2ccc(NC(=O)Nc3ccc(Cl)c(Cl)c3)cc2)c1C	i	-0.08	i	i	i	-14	/	/	/	/	/	/	KCNK9 inh conf=i;Kir2-1 spec=i;KCNK9 uninduced=i
Cc1cc(Cl)c(C)c(S(=O)(=O)N2CCN(CC(=O)N3CCOCC3)CC2)c1Cl	/	/	/	i	/	/	/	/	/	/	/	/
Cc1ccccc1N1C(=O)c2cccc3c(N(C)CCO)ccc(c23)C1=O	i	-7.3	i	i	i	-32	/	/	/	/	/	/
Cc1cccc2nc(-c3cccnc3)c(NCCC(C)C)n12	-9.1*	-0.64	i	-10*	11*	4.9*	139*	0.37*	119%*	157%*	141*	0.13*	KCNK9 inh conf=37%*;Kir2-1 spec=i;KCNK9 uninduced=36%*
COc1ccc(Cn2nc(C)n(N(C)c3ncc(C(F)(F)F)cc3Cl)c2=O)cc1	i	-0.52	i	i	i	-5	/	/	/	/	/	/	KCNK9 inh conf=i;Kir2-1 spec=i;KCNK9 uninduced=i
CC(C)(C)c1ccc(OCC(O)CN2CCc3ccccc3C2)cc1 (configuration not stated)	i	-0.28	i	i	i	-18	/	/	/	/	/	/
CC(C)=CCc1c(O)cc2oc3c(CC=C(C)C)c(O)c(O)c(CC=C(C)C)c3c(=O)c2c1O	-13*	0.12	i	-9.2*	16*	-34	150*	0.35*	124%*	+	146*	0.11*	KCNK9 inh conf=62%*;Kir2-1 spec=i;KCNK9 uninduced=34%*
Cc1ccc(SCC(=O)Nc2ccc(N3CCOCC3)cc2)c(C)c1	i	-0.48	i	i	i	-10	/	/	/	/	/	/
Cc1ccccc1NCN1C(=O)C2CCC(C)(C1=O)C2(C)C (configuration not stated)	i	-0.39	i	i	i	-7	/	/	/	/	/	/
O=C(CCN1CCC(c2ccccc2)C1)c1ccc2c(c1)OCCO2 (configuration not stated)	i	-2.3	i	i	6*	-16	45*	0.43	60%*	56%*	/	/
CCOc1cc(C(C(=O)NCC2CCCO2)N(C(=O)Cn2nnc3ccccc32)c2ccccc2OC)ccc1O (configuration not stated)	i	1.1	i	i	i	-8	/	/	/	/	/	/
c1ccc(-c2nnc(CN3CCN(c4ccccc4)CC3)o2)cc1	i	0.34	i	i	i	-13	/	/	/	/	/	/
Cc1sc(NC(=O)c2ccccc2)c(C(=O)c2ccccc2)c1C	i	2.3	i	i	i	-10	/	/	/	/	/	/	KCNK9 inh conf=i;Kir2-1 spec=i;KCNK9 uninduced=i

Compound activity deposited in PubChem by Johns Hopkins Ion Channel Center.
